Measured values from different studies.
UGT1A6: UDP-glucuronosyltransferase 1A6 (UGT1A6, Homo sapiens, UniProt P19224)
CYP2B6: Cytochrome P450 2B6 (CYP2B6, Homo sapiens, UniProt P20813)

SMILES	tested on	assay	system	setting	quantity	value
C[C@@H]1[C@H](O)[C@@H](C)/C=C/C=C/C=C/C=C/C=C/C=C/C=C/[C@H](O[C@@H]2O[C@H](C)[C@@H](O)[C@H](N)[C@@H]2O)C[C@@H]2O[C@](O)(C[C@@H](O)C[C@@H](O)[C@H](O)CC[C@@H](O)C[C@@H](O)CC(=O)O[C@H]1C)C[C@H](O)[C@H]2C(=O)O		haemolysis	human	0.5 µg/mL, 1 h	haemolysis	3.73%
CN(CCC(=O)O)C(=O)c1ccc2c(c1)CC[C@@H]1[C@@H]2CC[C@]2(C)C(c3cncc(F)c3)=CC[C@@H]12	UGT1A6	enzyme activity, inhibitor			IC50	> 30 µM
Cc1ccc(C(=O)N2CCOC[C@H]2Cc2cccc(-n3nccn3)c2)c(-n2nccn2)c1	CYP2B6	enzyme activity, inhibitor	human, liver microsomes	100 µM	inhibition	44%
CCOP(=O)(OCC)[C@@H]1C[C@H](n2cc(Cn3ccc(NC(C)=O)nc3=O)nn2)ON1C (racemic)	HeLa	cell growth or viability		72 h	CC50	> 250 µM
CC(CCc1ccccc1)=NNc1nc(-c2ccc(F)cc2)cs1		haemolysis	human	50 µM, 30 min, pH 7.4	haemolysis	8.38%
Cc1ccn2c(C(=O)N3CCN(Cc4cn(-c5cccc([N+](=O)[O-])c5)nn4)CC3)c(C)nc2c1	HeLa	cell growth or viability, resazurin			CC50	> 100 µM
CCOP(=O)(OCC)[C@@H]1C[C@H](n2cc(Cn3cnc4c(N)ncnc43)nn2)ON1C (relative stereo)	HEL	cell growth or viability		72 h	CC50	> 100 µM
Cc1ccn2c(C(=O)N3CCN(Cc4cn(-c5ccc(C(F)(F)F)cc5)nn4)CC3)c(C)nc2c1	HeLa	cell growth or viability, resazurin			CC50	> 100 µM
Oc1ccc(Cl)cc1C=NNc1nc(-c2ccc(F)cc2)cs1		haemolysis	human	50 µM, 30 min, pH 7.4	haemolysis	21.2%
CCOP(=O)(OCC)[C@@H]1C[C@@H](n2cc(-c3ccccc3)nn2)ON1C (racemic)	HeLa	cell growth or viability		72 h	CC50	> 250 µM
Cc1nc2ccc(Cl)cn2c1C(=O)N1CCN(Cc2cn(-c3ccc([N+](=O)[O-])cc3)nn2)CC1	HeLa	cell growth or viability, resazurin			CC50	> 100 µM
CCOP(=O)(OCC)[C@@H]1C[C@@H](n2cc(Cn3ccc(=O)[nH]c3=O)nn2)ON1C (racemic)	HeLa	cell growth or viability		72 h	CC50	≥ 250 µM
Oc1c(Br)cc(Cl)c2cccnc12			Sprague-Dawley rat, plasma	oral, 20 mg/kg	CL/F	85 mL/min/kg
Cc1nc2ccc(Cl)cn2c1C(=O)N1CCN(CCn2cc(-c3ccc(C(C)(C)C)cc3)nn2)CC1	HeLa	cell growth or viability, resazurin			CC50	> 100 µM
Fc1ccc(-c2csc(NN=Cc3ccc[nH]3)n2)cc1		haemolysis	human	50 µM, 30 min, pH 7.4	haemolysis	26.3%
Cc1ccn2c(C(=O)N3CCN(CCn4cc(-c5ccc(C(C)(C)C)cc5)nn4)CC3)c(C)nc2c1	HeLa	cell growth or viability, resazurin			CC50	> 100 µM
CCOP(=O)(OCC)[C@@H]1C[C@@H](n2cc(Cn3cc(C)c(=O)[nH]c3=O)nn2)ON1C (racemic)	HEL	cell growth or viability		72 h	CC50	> 100 µM
COc1cccc(-n2cc(CN3CCN(C(=O)c4c(C)nc5ccc(Cl)cn45)CC3)nn2)c1	HeLa	cell growth or viability, resazurin			CC50	> 100 µM
COc1ccc(S(=O)(=O)Nc2c(C(=O)Nc3c(C(=O)O)cc(OC)c(OC)c3OC)cc(OC)c(OC)c2OC)cc1	HeLa	cell growth or viability, XTT		72 h	IC50	95 µM
Cc1nc2ccc(Cl)cn2c1C(=O)N1CCN(Cc2cn(-c3cccc(C(F)(F)F)c3)nn2)CC1	HeLa	cell growth or viability, resazurin			CC50	> 100 µM
Fc1ccc(-c2csc(NN=Cc3cccs3)n2)cc1		haemolysis	human	10 µM, 30 min, pH 7.4	haemolysis	11.4%
CCc1cc(/C(C)=N/OCc2ccc(C3CCCCC3)c(C(F)(F)F)c2)ccc1CN1CC(C(=O)O)C1	CYP2B6	enzyme activity, inhibitor	human, liver microsomes	100 µM, 20 min	inhibition	21%
Fc1ccc(-c2csc(NN=Cc3ccc(C(F)(F)F)cc3)n2)cc1		haemolysis	human	50 µM, 30 min, pH 7.4	haemolysis	25.7%
C[C@@H](Cn1ccc(-c2ccc(C#N)c(Cl)c2)n1)NC(=O)c1cc([C@@H](C)O)[nH]n1	UGT1A6	enzyme activity, inhibitor	human, liver microsomes		IC50	> 100 µM
CCOc1ccccc1C=NNc1nc(-c2ccc(F)cc2)cs1		haemolysis	human	50 µM, 30 min, pH 7.4	haemolysis	16.8%
OC(Cn1cncn1)(Cn1cncn1)c1ccc(F)cc1F		haemolysis	human	8 µg/mL, 1 h	haemolysis	4.52%
Cc1ccn2c(C(=O)N3CCN(Cc4cn(-c5ccc([N+](=O)[O-])cc5)nn4)CC3)c(C)nc2c1	HeLa	cell growth or viability, resazurin			CC50	> 100 µM
Fc1ccc(-c2csc(NN=Cc3ccccc3C(F)(F)F)n2)cc1		haemolysis	human	10 µM, 30 min, pH 7.4	haemolysis	4.43%
